# Results as given in publication PMC3171643 (ACS combinatorial science, 2011).
# How the values were obtained:
# [1] = molecular target: GST-Cn (catalytic domain of human Cn) (Homo sapiens, UniProt Q08209); assay type: binding; settings: Cn 5 μM, TMR-labeled peptide 100 nM
# Method in brief: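 Human Cn catalytic domain as a GST fusion, expressed in E. coli BL21 and glutathione-Sepharose purified. Single-bead-released TAMRA-labeled cyclic peptide (100 nM) was incubated with 5 μM GST-Cn for 2 h at room temperature in 20 mM HEPES pH 7.4, 150 mM NaCl, 2 mM magnesium acetate, 0.1% BSA. Anisotropy was read at ex 545/em 585 nm and expressed as % increase over the peptide without Cn.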
# [2] = molecular target: Cn; settings: cited from earlier work
# [3] = molecular target: Calcineurin (Homo sapiens) (UniProt Q08209); settings: cited from earlier work
molecule,measurement,setting,value
"CN(C)c1ccc2c(-c3ccccc3C(=O)[O-])c3ccc(N(C)C)cc3[o+]c2c1 [free TMR, tetramethylrhodamine]",percentage of FA increase (relative to the control without Cn),[1],less than 20%
MAPGHPVIVITGPHEE,Kd,[2]; VIVIT peptide binding to Cn,500 nM
same,fold higher affinity for Cn than the native sequence,[2],50 fold
VIVIT peptide,Kd,[3],500 nM
